Shown are actives, neighbours in structure and some others; about 4.5% of the full set was active somewhere.
TAAR1 antag: antagonists of human TAAR1; actives 1.5% (n = 360,000); CHO RD-HGA16 TAAR1, Fluo-8 calcium fluorescence, antagonist; inhibition, % at 3 µM; AID 624466;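 active means inhibition above a per-plate cutoff, the mean inhibition of test compounds on that plate plus 3 SD, cut at about 49% in these data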;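 further: 0% = DMSO plus EC80 beta-PEA response and 100% = DMSO alone without agonist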
Target sequence (Q96RJ0 whole entry, looked up): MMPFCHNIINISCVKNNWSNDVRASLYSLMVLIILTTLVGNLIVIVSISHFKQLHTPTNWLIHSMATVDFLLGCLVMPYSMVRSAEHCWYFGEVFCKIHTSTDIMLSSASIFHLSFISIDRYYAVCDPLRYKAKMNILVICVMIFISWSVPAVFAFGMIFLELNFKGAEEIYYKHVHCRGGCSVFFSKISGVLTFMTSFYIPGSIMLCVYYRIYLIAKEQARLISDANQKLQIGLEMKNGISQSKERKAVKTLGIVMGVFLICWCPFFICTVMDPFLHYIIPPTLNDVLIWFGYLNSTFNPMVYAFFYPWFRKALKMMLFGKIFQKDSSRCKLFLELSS
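Material: RD-HGA16 CHO cells with stable hTAAR1 and Gα16; Dosing: single nominal final test compound concentration of 3 µM; Schedule: seeding 17-24 h prior, 75-min 37 °C, 30-min RT dye loading; Detection: kinetic Fluo-8 calcium fluorescence measurement; Measure: % inhibition from peak post-agonist over basal fluorescence ratio; Benchmarks: vehicle and agonist controls.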
OX1R antag-1: human HCRTR1 antagonism; O43613; CHO/OX1R cells, Fluo-8 calcium fluorescence, orexin A; inhibition, % at 5 µM; actives 0.43% (n = 330,000); AID 434989;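 active means inhibition above its plate's threshold, mean inhibition of all tested compounds on the plate plus 3 SD, cut at about 37% in these data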;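 further: 0% = orexin A challenge wells and 100% = SB-334867-A antagonist wells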
OX1R antag-2: blocks the human orexin 1 receptor. actives 1.8% (n = 330,000). OX1R-expressing cells, FRET antagonist read-out. inhibition, % at 6.6 µM. O43613; in the data active means inhibition mostly above about 38%, no sharp cut-off; inactive means mostly below about 40%;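 further: 0% = agonist challenge alone and 100% = reference antagonist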
GPR7 antagonist: antagonists of human GPR7 (neuropeptides B/W receptor 1) | P48145 | GPR7-expressing cells, fluorescence antagonist assay | inhibition, % at 4.4 µM | actives 1.1% (n = 290,000) | AID 1861; in the data active means inhibition above about 16%, passing the limit was not always enough;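 further: cells stimulated with the agonist NPW; 0% = agonist with vehicle and 100% = vehicle without agonist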
Target sequence (P48145 whole entry, looked up): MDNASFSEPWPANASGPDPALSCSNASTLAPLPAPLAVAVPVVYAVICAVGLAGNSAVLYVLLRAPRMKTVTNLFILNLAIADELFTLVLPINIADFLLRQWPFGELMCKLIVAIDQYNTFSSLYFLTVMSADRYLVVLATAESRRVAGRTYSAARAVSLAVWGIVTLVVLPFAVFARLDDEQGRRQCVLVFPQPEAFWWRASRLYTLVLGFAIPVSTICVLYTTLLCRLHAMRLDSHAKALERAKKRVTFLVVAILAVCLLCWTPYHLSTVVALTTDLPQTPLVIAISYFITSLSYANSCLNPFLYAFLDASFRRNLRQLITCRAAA
CHO parental Ca: counter-screen: ATP calcium response change in parental CHO cells; parental CHO-K1, ATP-induced calcium, Fluo-8 fluorescence; inhibition, % at 5.6 µM; actives 0.63% (n = 330,000); AID 463079;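 active means inhibition above that plate's mean sample inhibition plus 3 SD, cut at about 26% in these data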;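 further: 0% = ATP-challenged DMSO wells and 100% = DMSO wells without ATP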
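Material: parental CHO cells / Compound: single nominal dose of 5.6 µM per compound / Signal: Fluo-8 fluorescence / Replicates: singlicate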
TAAR1 agonist: agonists of human TAAR1; Q96RJ0; CHO RD-HGA16 TAAR1, Fluo-8 calcium fluorescence; vehicle wells 0%, saturating PEA agonist 100%; activation, % at 3 µM; actives 0.99% (n = 360,000); AID 624467;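 active means activation above the mean activation of all test compounds in the run plus 3 SD, cut at about 38% in these data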
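System: CHO RD-HGA16 cells carrying human TAAR1 plus Gα16; Incubation: 17-24 h seeding, 75 min 37 °C dye, 30 min RT; Measured by: Fluo-8 fluorescence, 5 s baseline then 140 s kinetic read; Control set: DMSO and PEA EC100; Replication: single well for each compound.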
TAAR1 ag conf: confirmation of human TAAR1 agonists | actives 82% (n = 2,400) | activation, % at 3 µM | shares compounds with TAAR1 agonist | AID 651783 | CHO RD-HGA16 TAAR1, Fluo-8 calcium fluorescence; scaled: DMSO 0%, maximal phenethylamine 100%;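 active means activation above a cutoff set at the run's mean compound activation plus 3 SD, cut at about 39% in these data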
Ga16 ag counter: nonselective agonism, TAAR1 counter-screen; shares compounds with TAAR1 agonist; CHO-Ga16 parental, Fluo-8 calcium fluorescence; normalized to maximal ATP response, DMSO zero; activation, % at 3 µM; actives 50% (n = 2,400);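 active means activation above the run cutoff, the mean activation over all tested wells plus 3 SD, cut at about 12% in these data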;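 further: 0% = DMSO wells and 100% = maximal ATP response on the peak over basal ratio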
TAAR1 desensitize: counter-screen for human TAAR1 agonists: agonists that desensitize TAAR1. inhibition, % at 3 µM. actives 46% (n = 2,400). AID 651951. shares compounds with TAAR1 agonist. CHO RD-HGA16 hTAAR1, Fluo-8 calcium, beta-PEA response inhibition;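 active means inhibition above the run cutoff, the mean inhibition of all test compounds plus 3 SD, cut at about 49% in these data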;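 further: beta-PEA stimulus applied at its EC80; loss of beta-PEA calcium signal after compound pretreatment read as receptor desensitization; 0% = DMSO with beta-PEA at EC80 and 100% = DMSO alone without agonist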
Ga16 antag count: counter-screen for TAAR1 agonists: nonselective Ga16 antagonists. actives 39% (n = 2,400). AID 651952. shares compounds with TAAR1 agonist. CHO-Ga16 ATP-induced calcium, Fluo-8 fluorescence. inhibition, % at 3 µM;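 active means inhibition above the plate's mean compound inhibition plus 3 SD, computed per plate, cut at about 22% in these data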;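 further: 0% = EC80 ATP with DMSO and 100% = DMSO wells without ATP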
* = called active by the depositor; · = no result shown.

SMILES	TAAR1 antag	OX1R antag-1	OX1R antag-2	GPR7 antagonist	CHO parental Ca	TAAR1 agonist	TAAR1 ag conf	Ga16 ag counter	TAAR1 desensitize	Ga16 antag count
CC(OC(=O)c1cc2sccc2n1C)C(=O)NCc1ccc(F)cc1 (stereo not drawn)	51*	-20	20	0	37*	50*	18	17*	4	10
Cc1nn(CC(=O)Nc2ccc3c(c2)oc2ccccc23)c(=O)c2ccccc12	8	-21	17	-13	-12	-1	·	·	·	·
O=C1c2cccc3c(N4CCCCC4)ccc(c23)C(=O)N1c1cccc(O)c1	79*	56*	7	-1	56*	121*	27	32*	38	48*
CC(C)Oc1ccc(S(=O)(=O)N2CCOCC2)cc1NC(=O)C1=NN(c2ccccc2)C(=O)CC1	17	·	·	·	·	4	·	·	·	·
C=CCC[C@@H](Cc1ccc(F)cc1)C(=O)OC[C@H](Cc1c[nH]c2ccccc12)NC(=O)[C@@H](CC=C)CC(=O)NCCO	80*	28	6	·	7	74*	52*	30*	76*	51*
CCc1ccc(NC(=O)[C@H](NC(=O)[C@@H]2Cc3ccccc3CN2)c2ccccc2)cc1	-1	-1	2	9	-28	17	·	·	·	·
O=C(CCc1nnc(Cc2cccc(C(F)(F)F)c2)o1)NCCc1ccccc1F	4	-32	17	-12	-14	4	·	·	·	·
Nc1ncnc2nc(SCCOc3ccc(Cl)cc3)[nH]c12	8	-22	17	-15	-18	8	·	·	·	·
O=C(N[C@@H](Cc1cccnc1)C(=O)N1CCC[C@H]1C(=O)NCCc1ccccc1Cl)C1CC1	26	·	·	·	·	46*	70*	0	58*	6
BrC(=C\c1ccccc1)/C=N/Nc1ccc2nncn2n1	8	1	18	-10	-5	67*	44*	37*	23	13
Oc1ccc(Cl)cc1C=NCCc1ccccc1	·	-12	9	-8	-6	·	·	-1	·	10
Cc1ccc(NC(=O)CSc2nc3ccccc3c(=O)n2CCCN2CCCCC2)cc1C	-18	-1	30	16	3	12	·	·	·	·
O=C(OC1CCOC1=O)c1cc(-c2ccc(Br)cc2)nc2ccccc12 (stereo not drawn)	1	-8	13	-1	-20	3	·	·	·	·
CC(C)C[C@H]1CN=C(Nc2ccccc2)N1CCC1CCCCC1	8	-22	4	31	-5	44*	55*	22*	27	19
O=[N+]([O-])c1cccc(S(=O)(=O)N2CCCCC2c2cccnc2)c1 (stereo not drawn)	-17	-24	25	-10	4	0	·	·	·	·
C[C@@H]1CN([C@H](C)CO)C(=O)CCCn2nncc2CO[C@@H]1CN(C)S(=O)(=O)c1ccc2ccccc2c1	-6	·	·	·	·	0	·	·	·	·
Cc1c(C=NNc2ccccc2)[nH]c(=O)[nH]c1=O	2	·	·	·	·	58*	72*	3	36	11
O=c1cc(N/N=C/c2ccccc2)[nH]c(=O)[nH]1	31	-10	8	·	-8	58*	84*	15*	90*	7
CCCCn1nnnc1SCC(=O)NNC(=O)C1CCCCC1	-2	0	3	-9	-7	4	·	·	·	·
COc1ccc2nc(SCC(=O)NC(C)c3ccccc3)[nH]c2c1 (stereo not drawn)	3	-11	5	·	-22	4	·	·	·	·
Cc1c(CNCC(C)c2ccccc2)c(C(=O)O)c(C)n1Cc1ccccc1 (stereo not drawn)	6	-11	22	-13	-19	90*	78*	2	18	-2
O=C(COC(=O)Cc1ccc(Cl)cc1)Nc1c(F)cccc1F	-2	-5	10	12	-7	1	·	·	·	·
C#CCOCCOCCOCCNc1nc(N2CCOCC2)nc(N2CCN(C(=O)[C@H](Cc3cc4ccccc4[nH]3)n3cc([C@@H](N)CC(C)C)nn3)CC2)n1	·	3	9	-18	-3	·	·	·	·	·
CCN(CC(=O)Nc1c(F)cccc1F)C(=O)c1cccnc1Sc1ccccc1	-24	-17	15	·	-24	3	·	·	·	·
CC(C)C[C@@H]1COc2cccc(N3CCN(Cc4ccccc4F)CC3)c2S(=O)(=O)N1	36	·	·	·	·	11	·	·	·	·
SMILES	TAAR1 antag	OX1R antag-1	OX1R antag-2	GPR7 antagonist	CHO parental Ca	TAAR1 agonist	TAAR1 ag conf	Ga16 ag counter	TAAR1 desensitize	Ga16 antag count
Oc1cc(O)cc(/C=C/c2ccc(O)c(O)c2)c1	-7	4	13	·	23	0	·	·	·	·
COC(=O)CSc1nnc(CNC(=O)Cc2ccccc2)n1C	-19	-4	9	-13	10	4	·	·	·	·
COCC(Cc1ccccc1)NC(=O)Cn1cc(C)c(=O)[nH]c1=O (stereo not drawn)	0	·	·	·	·	5	·	·	·	·
COc1ccc(NC(=O)N2CCCC(c3ccccc3)C2)cc1 (stereo not drawn)	27	·	·	1	·	55*	61*	0	33	13
C=CCN(c1ccc(Br)cc1C(=O)OC)S(C)(=O)=O	-18	-17	-2	·	-9	3	·	·	·	·
O=S1(=O)CC(N2CCCC2)CN1CCc1ccccc1 (stereo not drawn)	-7	·	·	·	·	56*	45*	0	6	16
Oc1cc2c(cc1CN1CCc3ccccc3C1)OCO2	-7	-2	25	-2	-9	69*	22	2	0	0
Cc1[nH]c(C)c(S(=O)(=O)Nc2ccccc2)c1C(=O)N1CCCC1	-14	-6	12	-16	-17	0	·	·	·	·
O=C(Cc1ccc(-c2ccccc2)cc1)NC1CCCC1	-4	-9	32	-2	-4	59*	14	7	2	13
COC(=O)C1=C(C)NC2=C(C(=O)CCC2)C1c1ccsc1 (stereo not drawn)	·	·	·	0	·	·	·	·	·	·
C#CCOc1ccc(/C=C2/C(=O)NN(c3ccc(F)cc3)C2=O)cc1OC	14	-2	-7	-25	-2	99*	92*	55*	44	18
COc1ccccc1/C=C(\C#N)C(=O)c1cccn1C	0	4	5	15	-15	4	·	·	·	·

Screens (PubChem BioAssay)
